Source: the EternaBench riboswitch data

System: MS2 coat protein
Assay: apparent Kd, MS2 coat protein; higher = weaker binding; RNA-MaP array; tryptophan 2.4 mM where present
Method in brief: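 Green signal from SNAP-549-labelled MS2 coat protein was normalised to red-channel RNA signal and to the median Fmax of control clusters. The protein was titrated from 0.7 or 1.5 nM, doubling to 3 µM, without and then with constant ligand, over designs transcribed by stalled E. coli RNA polymerase on Illumina sequencing-chip clusters, in 100 mM Tris-HCl pH 7.5, 80 mM KCl, 4 mM MgCl2, BSA, DTT, yeast tRNA and Tween-20. The apparent Kd is the median of filtered per-cluster binding-curve fits.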

[1] = designed as: OFF switch for tryptophan, no ligand
[2] = ligand present: tryptophan, designed as: OFF switch for tryptophan
[3] = designed as: ON switch for tryptophan, no ligand
[4] = ligand present: tryptophan, designed as: ON switch for tryptophan

Sequence	apparent Kd [1] [nM]	apparent Kd [2] [nM]	apparent Kd [3] [nM]	apparent Kd [4] [nM]
GGGCGCUAUCCCGCGAGGGAUAGCGUUCGUCGAGGACCGGUACGGCCGCCACUCGAACGAGUGGUGACAUGAGGAUCACCCAUGU	50.2	68.8		
GGGUGGUAGGCGGCCGCCACUGAUUUUUAUUUAUAGAUGACAUGAGGAUCACCCAUGUUGAUAUGCAGGACCGGGCCUGUUGUUG			15.1	13.2
GGUAUGUAUUCGGAAACGAAUGCAUACCAACGAGGACCGGUACGGCCGCCACUCGGCGGCGAUCAACAUGAGGAUCACCCAUGUA	40.4	31		
GGUAUGUAUUCGGAAACGAAUGCAUACCAACGAGGACCGGUACGGCCGCCACUCGGGCGGCGAUCACAUGAGGAUCACCCAUGUA	45.7	46.7		
GGUUGAUGACAUGAGGAUCACCCAUGUAGGCGAGGACCGGUACGGCCGCCACUCGACAUGAGGAUCACCCAUGUCGGCGUCCGUG	15.2	26.2		
GUUAUAACAAAAGUUGUAACAGUGGGUGAACGAGGACCGGUACGGCCGCCACUCGGACAUGAGGAUCACCCAUGUCCAUGUGAAA	16.2	40.2		
GUUAUAUCAAAAGAUGUAACAGUGGGUGAACGAGGACCGGUACGGCCGCCACUCGGACAUGAGGAUCACCCAUGUCCAUGUGAAA	17.9	37.1		
UAAACUACACAUGAGGAUCACCCAUGUGGCCGAGGACCGGUACGGCCGCCACUCGUGUGUUAAUAAAAGAACCGCAAAGUUCUGU			268	83.3
UAACAUGAGGAUCACCCAUGUAUACUUAGUCGAGGACCGGUACGGCCGCCACUCGUACUUCAAGAUUUGGCGGAAAAUGUAUGUA	12.5	15.1		
UCGGUGCUCUACAUGAGGAUCACCCAUGUCCGAGGACCGGUACGGCCGCCACUCGCAAUCAAACAGACGUGGGCCAACUUUGCGU	10.3	13.6		
UCGGUUUUCUACAUGAGGAUCACCCAUGUCCGAGGACCGGUACGGCCGCCACUCGCAAUCAAACAGACGUGGGCCAAAUUUGCGU	10	14.3		
UUUGUAAUUGUCUGGUAGAUUUAUUUAUUUCGAGGACCGGUACGGCCGCCACUCGUUAAUUACAUGAGGAUCACCCAUGUUAGCU	13.4	13.2		
